Screening data: PubChem, several laboratories
A selection: hits, their analogues and other compounds. The true share with any hit is near 3.4%.
RanGTP-Imp inh – inhibitors of RanGTP-importin-beta interaction, primary screen, biochemical, FRET, CFP-Ran, YFP-importin-beta, homogeneous; inhibition, % (test concentration not listed); cell-free CFP-Ran/YFP-importin-beta FRET ratio; 300,000 tested, 1.1% active;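 active = more than half of the replicate wells show a fall in the fluorescence ratio signal beyond about 16%, limit read from the data, passing the limit was not always enough; inconclusive = exactly half of the replicate wells pass the set limit; inactive = fewer than half of replicates pass the limit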;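 also: 0% = DMSO wells and 100% = Ran loaded with GDP instead of GTP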
Runt-CBFb FRET – Runt domain-CBFb interaction inhibition | Cerulean-Runt/Venus-CBFb FRET ratio 530/480, 1 h | inhibition, % at 20 µM | 220,000 tested, 0.46% active;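 active = inhibition over about 50% at 20 µM in the single-dose screen, limit read from the data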;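 also: 0% = DMSO wells and 100% = excess unlabeled CBFb competitor control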
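Doses: 20 µM compound in 1% DMSO | Material: Cerulean-labeled Runt domain protein | Amount: Each fluorescent fusion protein 100 nM | Schedule: Two 1 h room-temperature incubations shielded from light | Measured by: FRET fluorescence | Evaluation: Loss of energy transfer signal | Controls: Unlabeled CBFb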
Wee1 stabilizer – blocks degradation of human Wee1 kinase. P30291. HeLa Luc-Wee1K328M stability, luciferase luminescence; 100% = proteasome inhibitor MG132 effect. reporter increase, % at 5 µM. 220,000 tested, 1.2% active. AID 1321;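 active = activation above the mean of all tested compounds plus 3 SD, set per screening run, cut at about 8.8% in these data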;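 also: cells exposed to compound for 20 h before luminescence read; 0% = DMSO alone and 100% = MG132 at 30 µM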
Target sequence (P30291 whole entry K328M): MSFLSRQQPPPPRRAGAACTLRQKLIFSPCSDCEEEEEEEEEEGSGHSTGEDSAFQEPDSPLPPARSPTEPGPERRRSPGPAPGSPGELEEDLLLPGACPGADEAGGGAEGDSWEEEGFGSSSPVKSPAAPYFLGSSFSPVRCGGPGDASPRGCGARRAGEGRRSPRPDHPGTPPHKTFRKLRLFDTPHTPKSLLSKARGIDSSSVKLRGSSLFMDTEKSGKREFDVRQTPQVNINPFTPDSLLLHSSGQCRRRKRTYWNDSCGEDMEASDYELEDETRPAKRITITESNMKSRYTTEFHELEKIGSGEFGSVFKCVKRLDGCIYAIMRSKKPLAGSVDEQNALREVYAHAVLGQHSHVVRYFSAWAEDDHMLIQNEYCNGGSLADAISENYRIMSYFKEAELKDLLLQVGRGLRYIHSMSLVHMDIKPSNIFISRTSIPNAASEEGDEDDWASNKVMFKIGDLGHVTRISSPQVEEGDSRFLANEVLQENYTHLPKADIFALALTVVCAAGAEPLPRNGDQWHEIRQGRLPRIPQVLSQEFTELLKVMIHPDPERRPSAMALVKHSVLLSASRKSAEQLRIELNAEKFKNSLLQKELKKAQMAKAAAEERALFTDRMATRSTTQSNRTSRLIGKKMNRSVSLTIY
HMGR II inh – inhibitors of class II HMG-CoA reductase from Enterococcus faecalis. purified E. faecalis HMGR, NADPH absorbance 340 nm kinetic. inhibition, % at 10 µM. 190,000 tested, 0.41% active;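 active = inhibition above a set limit, the median over all tested compounds plus 3 SD, cut at about 9.5% in these data; inconclusive = no clear call, values can overlap the other calls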;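 also: enzyme runs in reverse so mevalonate oxidation gives rising NADPH absorbance; 0% = complete reaction with DMSO and 100% = background rate lacking mevalonate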
PHOSPHO1 inh – blocks human PHOSPHO1 phosphatase activity. inhibition, % at 13.3 µM. Q8TCT1. recombinant PHOSPHO1, absorbance phosphatase assay. AID 1565. 290,000 tested, 1.1% active; in the data active = inhibition above about 60%
Runt-SMMHC FRET – Runt domain-CBFb-SMMHC interaction inhibition. Cerulean-Runt/Venus-CBFb-SMMHC FRET ratio 530/480, 1 h. inhibition, % at 20 µM. 220,000 tested, 0.74% active. AID 1434;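 active = mean inhibition across duplicate retests at 20 µM reaching about 50%, limit read from the data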;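 also: 0% = DMSO wells and 100% = wells with excess untagged CBFb-SMMHC; inhibitors lower the FRET ratio by blocking Runt binding to CBFb-SMMHC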
* = called active by the depositor.

`c1ccc2c(CN3CCN(C4CCCCC4)CC3)c[nH]c2c1` gave RanGTP-Imp inh 3, Runt-CBFb FRET -1, Wee1 stabilizer 11*, HMGR II inh -6, PHOSPHO1 inh 16 and Runt-SMMHC FRET -7.
COc1ccc(C(=O)C2CCCN(Cc3cnc(C)s3)C2)cc1OC (centres undefined) was read as RanGTP-Imp inh 2, Runt-CBFb FRET 1, Wee1 stabilizer 1, HMGR II inh 0, PHOSPHO1 inh 11 and Runt-SMMHC FRET 2.
COc1ccc(CN2C(=O)NC(=O)/C(=C\c3ccco3)C2=O)cc1 was read as RanGTP-Imp inh -3, Runt-CBFb FRET 8, Wee1 stabilizer -2, HMGR II inh 12*, PHOSPHO1 inh -33 and Runt-SMMHC FRET -1.
`Cc1cc(C)c2c(ccc3cccc[n+]32)c1` gave RanGTP-Imp inh 0.
COc1ccc(C2=NS(=O)(=O)N(C)C(C(=O)N3CCC4(CC3)OCCO4)=C2)cc1OC was read as RanGTP-Imp inh inconclusive and PHOSPHO1 inh 26.
For COc1ccc(C(=O)C2CCCN(Cc3cnc(C)s3)C2)c(OC)c1 (centres undefined) the results were RanGTP-Imp inh 4, Runt-CBFb FRET 0, Wee1 stabilizer -4, HMGR II inh 16*, PHOSPHO1 inh 41 and Runt-SMMHC FRET 2.
Cc1cc(=O)oc2cc3c(cc12)CCCN3 was read as RanGTP-Imp inh 84* and PHOSPHO1 inh 24.
Screening COc1ccc(CCNCc2ccccn2)cc1OC returned RanGTP-Imp inh -4, Runt-CBFb FRET 0, Wee1 stabilizer 6, HMGR II inh 1, PHOSPHO1 inh -27 and Runt-SMMHC FRET 0.
`CCCCCCC(Cl)(Cn1ccnc1)c1ccccc1` (centres undefined) gave RanGTP-Imp inh -4.
`Oc1ccc(/C=N/NP(=S)(c2ccccc2)c2ccccc2)c(O)c1O` gave RanGTP-Imp inh 0, Runt-CBFb FRET 18, Wee1 stabilizer 3, HMGR II inh -4, PHOSPHO1 inh 84* and Runt-SMMHC FRET 2.
Screening Oc1cc2c(cc1O)[C@H]1c3ccccc3CN[C@@H]1CC2 returned RanGTP-Imp inh 1, Runt-CBFb FRET 35, Wee1 stabilizer -1, HMGR II inh 3, PHOSPHO1 inh 16 and Runt-SMMHC FRET 56*.
CCOC(=O)CNC(=S)N1CC2C[C@@H](C1)Cn1c2cccc1=O was read as RanGTP-Imp inh 5.
O=C(O)c1nonc1-c1nonc1C(=O)O was read as Runt-CBFb FRET 1, Wee1 stabilizer 18*, HMGR II inh 1, PHOSPHO1 inh 6 and Runt-SMMHC FRET 0.
CC(C)OCCCNC(=O)c1c(N)n(CC2CCCO2)c2nc3ccccc3nc12 (centres undefined) was read as RanGTP-Imp inh 103*, Runt-CBFb FRET 74*, Wee1 stabilizer -1, HMGR II inh 2, PHOSPHO1 inh 7 and Runt-SMMHC FRET 62*.
CCCNC(=O)c1c(N)n(CC2CCCO2)c2nc3ccccc3nc12 (centres undefined) was read as RanGTP-Imp inh -3, Runt-CBFb FRET 4, Wee1 stabilizer -3, HMGR II inh -1, PHOSPHO1 inh 19 and Runt-SMMHC FRET 78*.
Screening CCCCCCn1c(N)c(C(=O)NCCN2CCOCC2)c2nc3ccccc3nc21 returned RanGTP-Imp inh 70*, Runt-CBFb FRET 28, Wee1 stabilizer 0, HMGR II inh -1, PHOSPHO1 inh 17 and Runt-SMMHC FRET 62*.
Screening O=c1nc(/C=C/c2ccc(Cl)cc2Cl)cc(C(F)(F)F)[nH]1 returned RanGTP-Imp inh -3 and PHOSPHO1 inh 49.
`Oc1c(Cl)c(Cl)c(Cl)c(Cl)c1Cl` gave RanGTP-Imp inh 0.
`O=C(COc1ccc(Cl)cc1)NCCc1cnc[nH]1` gave RanGTP-Imp inh -2 and PHOSPHO1 inh 14.
Screening Cc1ccc(S(=O)(=O)N2CCCCC2)cc1NC(=O)CN1CC=C(c2ccccc2)CC1 returned RanGTP-Imp inh 0, Runt-CBFb FRET -1, Wee1 stabilizer 9.2*, HMGR II inh -9, PHOSPHO1 inh -4 and Runt-SMMHC FRET 1.
Screening O=C(c1cc(F)ccc1F)C1CCCN(CCCc2ccccc2)C1 (centres undefined) returned RanGTP-Imp inh -2, Runt-CBFb FRET 1, Wee1 stabilizer 1, HMGR II inh 9.6*, PHOSPHO1 inh 23 and Runt-SMMHC FRET 1.
Cc1ccc2[nH]c3c(c2c1)CN(C(=O)CN1C[C@H]2C[C@@H](C1)c1cccc(=O)n1C2)CC3 was read as RanGTP-Imp inh -32 and PHOSPHO1 inh 29.
`O=C(O)c1ccc(NC(=O)N2C[C@H]3C[C@@H](C2)c2cccc(=O)n2C3)cc1` gave RanGTP-Imp inh -10 and PHOSPHO1 inh 29.
For C[C@@]12N[C@@H](Cc3ccccc31)c1ccccc12 the results were RanGTP-Imp inh 1.
`CCCCCn1c(=O)c(C(=O)NCCc2ccccc2)c(O)c2ccccc21` gave RanGTP-Imp inh 1 and PHOSPHO1 inh -44.
Screening COc1ccc(CCNC(=O)c2c(N)n(CCN3CCOCC3)c3nc4ccccc4nc23)cc1OC returned RanGTP-Imp inh 55*, Runt-CBFb FRET 19, Wee1 stabilizer -2, HMGR II inh -3, PHOSPHO1 inh 15 and Runt-SMMHC FRET 46.
Screening CC1N=C(c2ccccc2Cl)c2cc(Br)ccc2NC1=O (centres undefined) returned RanGTP-Imp inh 0 and PHOSPHO1 inh 20.
For O=C(NCCN1CCOCC1)c1ccc(Cl)nc1 the results were RanGTP-Imp inh -1, Runt-CBFb FRET 0, Wee1 stabilizer 3, PHOSPHO1 inh 30 and Runt-SMMHC FRET 2.
O=C(CN1CC=C(c2ccccc2)CC1)Nc1cc(Cl)ccc1Cl was read as RanGTP-Imp inh 1, Runt-CBFb FRET 1, Wee1 stabilizer 1, HMGR II inh 5, PHOSPHO1 inh -10 and Runt-SMMHC FRET -7.
For N#CC1=C(N)Oc2c(c(=O)oc3ccccc23)C1c1ccc(OC(=O)N2CCOCC2)cc1 (centres undefined) the results were RanGTP-Imp inh 2.
CCCCCn1c(N)c(C(=O)NCCN2CCOCC2)c2nc3ccccc3nc21 was read as RanGTP-Imp inh 60*, Runt-CBFb FRET 1, Wee1 stabilizer -1, HMGR II inh -2, PHOSPHO1 inh 32 and Runt-SMMHC FRET 94*.
Screening CCN1CCN(C(=O)COc2ccc(S(=O)(=O)N3CCOCC3)cc2C)CC1 returned RanGTP-Imp inh 2 and PHOSPHO1 inh 35.
Screening COCCCNC(=O)c1c(NC(=O)c2ccccc2)n(Cc2ccccc2)c2nc3ccccc3nc12 returned RanGTP-Imp inh inconclusive and Wee1 stabilizer -1.
